Experimental data taken from ChEMBL document CHEMBL1828563, “Synthesis and biological evaluation of 3-(1H-imidazol- and triazol-1-yl)-2,2-dimethyl-3-[4-(naphthalen-2-ylamino)phenyl]propyl derivatives as small molecule inhibitors of retinoic acid 4-hydroxylase (CYP26)” (J Med Chem, 2011).
The source made the active and inactive calls. The calls are words filed in the database; no cut-off is given here.

Experiments:
[1] = target: T1, Cytochrome P450 26A1 (Homo sapiens, UniProt O43174); experiment: Inhibition of human CYP26A1 assessed using [11,12-3H]ATRA as substrate by scintillation counting
T1 sequence (O43174 whole entry): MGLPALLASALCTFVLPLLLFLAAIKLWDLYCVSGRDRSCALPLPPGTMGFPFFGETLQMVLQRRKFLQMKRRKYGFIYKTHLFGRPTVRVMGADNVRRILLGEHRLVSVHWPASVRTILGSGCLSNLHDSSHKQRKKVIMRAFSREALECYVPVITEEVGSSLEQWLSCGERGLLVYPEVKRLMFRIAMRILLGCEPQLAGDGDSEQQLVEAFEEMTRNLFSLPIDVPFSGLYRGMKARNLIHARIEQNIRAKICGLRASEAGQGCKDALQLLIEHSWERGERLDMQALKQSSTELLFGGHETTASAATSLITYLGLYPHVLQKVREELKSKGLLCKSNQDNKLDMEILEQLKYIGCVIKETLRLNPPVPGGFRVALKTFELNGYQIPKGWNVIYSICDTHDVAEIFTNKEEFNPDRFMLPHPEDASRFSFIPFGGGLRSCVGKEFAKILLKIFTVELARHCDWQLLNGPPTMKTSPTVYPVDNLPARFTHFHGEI
In short: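 CYP26 source: microsomes from MCF-7 cells pretreated 24 h with ATRA to induce CYP26, isolated by differential centrifugation. 50 μg microsomal protein in 50 mM Tris pH 7.4, 150 mM KCl, 10 mM MgCl₂, 0.02% BSA, 2 mM NADPH, 10 nM ATRA plus 0.1 μCi ³H-ATRA. Inhibitor 1–1000 nM, 1 h at 37 °C. Acetonitrile quench, retinoids resolved on C18 HPLC.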

[2] = test system: SH-SY5Y; experiment: Increase in CYP26A1 mRNA expression in human SH-SY5Y cells at 1 uM after 72 hrs by RT-PCR analysis in the presence of 0.1 uM all-trans-retinoic acid; type: functional
In short: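 SH-SY5Y cells grown in RPMI 1640 with 10% FCS and 2 mM L-glutamine. Treated 72 h with 0.1 μM ATRA plus inhibitor at 1 μM; inhibitors in ethanol diluted in medium. Total RNA reverse transcribed for TaqMan real-time PCR of CYP26A1, normalized to β-actin. Fold increase relative to cells given […]; mean ± SD, n = 6.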

[3] = target: T2, CYP1A2 (Homo sapiens, UniProt P05177); experiment: Inhibition of CYP1A2 in human liver microsomes at 0.4 uM; type: ADME, Microsome
T2 sequence (P05177 whole entry): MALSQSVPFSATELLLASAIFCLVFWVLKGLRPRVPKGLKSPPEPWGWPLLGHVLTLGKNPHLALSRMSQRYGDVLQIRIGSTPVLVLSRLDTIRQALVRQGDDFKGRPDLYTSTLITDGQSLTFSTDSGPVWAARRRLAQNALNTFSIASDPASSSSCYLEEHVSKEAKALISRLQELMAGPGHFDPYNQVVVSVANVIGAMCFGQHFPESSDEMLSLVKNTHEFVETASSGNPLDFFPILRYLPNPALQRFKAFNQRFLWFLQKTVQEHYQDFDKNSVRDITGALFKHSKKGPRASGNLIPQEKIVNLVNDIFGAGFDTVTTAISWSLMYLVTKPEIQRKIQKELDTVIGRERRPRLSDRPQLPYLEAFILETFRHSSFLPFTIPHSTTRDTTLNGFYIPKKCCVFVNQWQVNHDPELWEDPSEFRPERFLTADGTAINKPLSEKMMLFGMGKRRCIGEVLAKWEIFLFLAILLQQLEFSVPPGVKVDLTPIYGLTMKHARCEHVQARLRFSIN

[4] = target: CYP3A4 (Homo sapiens, UniProt P08684); experiment: Inhibition of CYP3A4 in human liver microsomes at 0.4 uM; type: ADME, Microsome
[5] = target: CYP2C9 (Homo sapiens, UniProt P11712); experiment: Inhibition of CYP2C9 in human liver microsomes at 0.4 uM; type: ADME, Microsome
[6] = target: CYP2C19 (Homo sapiens, UniProt P33261); experiment: Inhibition of CYP2C19 in human liver microsomes at 0.4 uM; type: ADME, Microsome
[7] = target: CYP2D6 (Homo sapiens, UniProt P10635); experiment: Inhibition of CYP2D6 in human liver microsomes at 0.4 uM; type: ADME, Microsome
[8] = target: Cytochrome P450 2C9 (Homo sapiens, UniProt P11712); experiment: Inhibition of CYP2C9 in human liver microsomes; type: ADME, Microsome
[9] = target: T3, Cytochrome P450 1A2 (Homo sapiens, UniProt P05177); experiment: Inhibition of CYP1A2 in human liver microsomes; type: ADME, Microsome
T3 sequence (P05177 whole entry): T2 sequence (P05177 whole entry)

[10] = target: Cytochrome P450 3A4 (Homo sapiens, UniProt P08684); experiment: Inhibition of CYP3A4 in human liver microsomes; type: ADME, Microsome
[11] = target: Cytochrome P450 2C19 (Homo sapiens, UniProt P33261); experiment: Inhibition of CYP2C19 in human liver microsomes; type: ADME, Microsome
[12] = target: Cytochrome P450 2D6 (Homo sapiens, UniProt P10635); experiment: Inhibition of CYP2D6 in human liver microsomes; type: ADME, Microsome
[13] = Half-life in human liver microsomes; type: ADME, Microsome
[14] = target: T1, Cytochrome P450 26A1; experiment: Inhibition of CYP26 in human MCF-7 cell microsomes

CYP2C9, sequence (P11712 whole entry): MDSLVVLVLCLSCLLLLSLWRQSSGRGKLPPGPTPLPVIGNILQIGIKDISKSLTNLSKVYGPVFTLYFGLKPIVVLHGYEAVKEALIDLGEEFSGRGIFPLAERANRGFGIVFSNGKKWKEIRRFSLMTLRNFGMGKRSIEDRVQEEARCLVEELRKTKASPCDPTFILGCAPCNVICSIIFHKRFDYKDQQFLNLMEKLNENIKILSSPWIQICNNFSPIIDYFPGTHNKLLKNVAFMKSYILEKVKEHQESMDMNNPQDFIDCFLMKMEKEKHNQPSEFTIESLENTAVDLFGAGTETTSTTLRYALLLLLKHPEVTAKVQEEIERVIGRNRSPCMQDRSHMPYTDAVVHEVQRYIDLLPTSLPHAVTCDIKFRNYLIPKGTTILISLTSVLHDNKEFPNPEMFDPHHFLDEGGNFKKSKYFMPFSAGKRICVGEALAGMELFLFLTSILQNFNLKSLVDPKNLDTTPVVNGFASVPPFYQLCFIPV
Cytochrome P450 2C9, sequence (P11712 whole entry): as above
CYP3A4, sequence (P08684 whole entry): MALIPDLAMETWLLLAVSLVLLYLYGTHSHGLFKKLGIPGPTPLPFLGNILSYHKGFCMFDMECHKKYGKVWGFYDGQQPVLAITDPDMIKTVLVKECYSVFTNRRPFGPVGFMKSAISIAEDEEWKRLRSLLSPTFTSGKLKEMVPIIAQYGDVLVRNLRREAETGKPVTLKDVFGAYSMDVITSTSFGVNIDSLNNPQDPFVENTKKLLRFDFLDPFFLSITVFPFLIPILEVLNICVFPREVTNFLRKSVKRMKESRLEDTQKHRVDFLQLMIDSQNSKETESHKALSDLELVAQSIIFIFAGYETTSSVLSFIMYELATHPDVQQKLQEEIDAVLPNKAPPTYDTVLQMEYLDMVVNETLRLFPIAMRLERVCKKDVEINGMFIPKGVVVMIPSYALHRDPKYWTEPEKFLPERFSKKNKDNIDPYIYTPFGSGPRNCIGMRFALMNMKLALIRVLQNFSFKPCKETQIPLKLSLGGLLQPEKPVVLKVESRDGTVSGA
CYP2D6, sequence (P10635 whole entry): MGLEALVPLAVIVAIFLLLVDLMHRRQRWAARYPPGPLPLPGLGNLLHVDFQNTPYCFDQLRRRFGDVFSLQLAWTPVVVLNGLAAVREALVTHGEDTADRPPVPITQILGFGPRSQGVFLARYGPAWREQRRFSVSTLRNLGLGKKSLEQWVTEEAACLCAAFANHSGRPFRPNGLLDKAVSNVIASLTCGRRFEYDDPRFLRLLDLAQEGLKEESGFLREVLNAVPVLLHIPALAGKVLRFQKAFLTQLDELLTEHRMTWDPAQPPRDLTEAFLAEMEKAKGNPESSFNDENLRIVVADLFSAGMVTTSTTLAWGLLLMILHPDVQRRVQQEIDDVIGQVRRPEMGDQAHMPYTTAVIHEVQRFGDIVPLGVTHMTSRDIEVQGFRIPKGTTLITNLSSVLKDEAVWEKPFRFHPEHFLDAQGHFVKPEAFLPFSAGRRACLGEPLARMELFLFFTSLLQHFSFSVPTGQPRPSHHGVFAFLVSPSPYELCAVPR
CYP2C19, sequence (P33261 whole entry): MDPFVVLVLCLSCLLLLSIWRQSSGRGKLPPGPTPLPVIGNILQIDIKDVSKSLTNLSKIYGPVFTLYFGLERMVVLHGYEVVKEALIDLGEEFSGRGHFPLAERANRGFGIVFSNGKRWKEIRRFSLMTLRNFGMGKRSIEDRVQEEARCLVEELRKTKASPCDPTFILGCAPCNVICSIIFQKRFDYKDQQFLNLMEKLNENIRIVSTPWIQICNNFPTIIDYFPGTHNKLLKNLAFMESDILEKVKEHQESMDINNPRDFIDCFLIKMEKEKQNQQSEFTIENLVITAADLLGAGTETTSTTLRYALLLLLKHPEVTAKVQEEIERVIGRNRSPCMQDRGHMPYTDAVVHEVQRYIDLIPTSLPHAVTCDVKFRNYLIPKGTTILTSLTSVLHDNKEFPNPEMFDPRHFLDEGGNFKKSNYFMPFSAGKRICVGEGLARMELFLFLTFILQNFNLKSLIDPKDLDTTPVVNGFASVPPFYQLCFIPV
Cytochrome P450 3A4, sequence (P08684 whole entry): as the sequence (P08684 whole entry) above
Cytochrome P450 2D6, sequence (P10635 whole entry): as the sequence (P10635 whole entry) above
Cytochrome P450 2C19, sequence (P33261 whole entry): as the sequence (P33261 whole entry) above

CC(C)(C(=O)OCc1ccccc1)C(c1ccc(Nc2ccc3ccccc3c2)cc1)n1ccnc1 (stereo unspecified)
IC50 [1]: 400 nM

CCOC(=O)C(C)(C)C(c1ccc(Nc2ccc3ccccc3c2)cc1)n1ccnc1 (stereo unspecified)
IC50 [1]: 0.35 nM
fold change (FC) [2]: 5.8
inhibition at 0.4 µM [3]: 20%
inhibition at 0.4 µM [4]: 61%
inhibition at 0.4 µM [5]: 43%
inhibition at 0.4 µM [6]: 30%
inhibition at 0.4 µM [7]: 15%

CCCCCOC(=O)C(C)(C)C(c1ccc(Nc2ccc3ccccc3c2)cc1)n1ccnc1 (stereo unspecified)
IC50 [1]: 140 nM

CC(C)NC(=O)C(C)(C)C(c1ccc(Nc2ccc3ccccc3c2)cc1)n1ccnc1 (stereo unspecified)
IC50 [1]: 120 nM

CCCCOC(=O)C(C)(C)C(c1ccc(Nc2ccc3ccccc3c2)cc1)n1ccnc1 (stereo unspecified)
IC50 [1]: 200 nM

CC(C)(C(N)=O)C(c1ccc(Nc2ccc3ccccc3c2)cc1)n1ccnc1 (stereo unspecified)
IC50 [1]: 50 nM
fold change (FC) [2]: 4.1

CC(C)(C(=O)O)C(c1ccc(Nc2ccc3ccccc3c2)cc1)n1cncn1 (stereo unspecified)
IC50 [1]: > 1000 nM

c1ccc(C(c2ccc(Nc3ccc4ccccc4c3)cc2)n2ccnc2)cc1 (stereo unspecified)
IC50 [1]: 500 nM

C[C@H]([C@@H](c1ccc(Nc2nc3ccccc3s2)cc1)n1ccnc1)N(C)C
IC50 [8]: 11 µM

CC(C)(C(=O)O)C(c1ccc(Nc2ccc3ccccc3c2)cc1)n1ccnc1 (stereo unspecified)
IC50 [1]: 300 nM

CNC(=O)C(C)(C)C(c1ccc(Nc2ccc3ccccc3c2)cc1)n1cncn1 (stereo unspecified)
IC50 [1]: 350 nM

COc1ccc2cc(Nc3ccc(C(n4ccnc4)C(C)(C)CO)cc3)ccc2c1 (stereo unspecified)
IC50 [1]: 40 nM
fold change (FC) [2]: 3.7

COC(=O)C(C)(C)C(c1ccc(Nc2ccc3ccccc3c2)cc1)n1cncn1 (stereo unspecified)
IC50 [1]: 0.35 nM
fold change (FC) [2]: 5.2
inhibition at 0.4 µM [3]: 10%
inhibition at 0.4 µM [4]: 22%
inhibition at 0.4 µM [5]: 38%
inhibition at 0.4 µM [6]: 16%
inhibition at 0.4 µM [7]: -2%
IC50 [9]: 10.9 µM
IC50 [10]: 330 nM
IC50 [8]: 21.4 µM
IC50 [11]: 3.14 µM
IC50 [12]: 1800 nM
half-life [13]: 224 min
IC50 [14]: 0.3 nM

CN(C)C(=O)C(C)(C)C(c1ccc(Nc2ccc3ccccc3c2)cc1)n1ccnc1 (stereo unspecified)
IC50 [1]: 75 nM
inhibition at 0.4 µM [3]: 11%
inhibition at 0.4 µM [4]: 95%
inhibition at 0.4 µM [5]: 52%
inhibition at 0.4 µM [6]: 21%
inhibition at 0.4 µM [7]: 29%

CNC(=O)C(C)(C)C(c1ccc(Nc2ccc3ccccc3c2)cc1)n1ccnc1 (stereo unspecified)
IC50 [1]: 12 nM
Activity [2]: Active
inhibition at 0.4 µM [3]: 15%
inhibition at 0.4 µM [4]: 86%
inhibition at 0.4 µM [5]: 45%
inhibition at 0.4 µM [6]: 14%
inhibition at 0.4 µM [7]: 13%

CC(C)OC(=O)C(C)(C)C(c1ccc(Nc2ccc3ccccc3c2)cc1)n1ccnc1 (stereo unspecified)
IC50 [1]: 290 nM

COC(=O)C(C)(C)C(c1ccc(Nc2ccc3ccccc3c2)cc1)n1ccnc1 (stereo unspecified)
Activity [2]: Active
IC50 [8]: 8 µM
half-life [13]: 301 min
